One may read the IC50 as the concentration at which inhibition is half-maximal. As a reminder, the inhibition is the percentage by which the read-out fell short of the control.

Assay [1] has as its target T1, Aldo-keto reductase family 1 member C3 (Homo sapiens, UniProt P42330).
T1 sequence (P42330 whole entry): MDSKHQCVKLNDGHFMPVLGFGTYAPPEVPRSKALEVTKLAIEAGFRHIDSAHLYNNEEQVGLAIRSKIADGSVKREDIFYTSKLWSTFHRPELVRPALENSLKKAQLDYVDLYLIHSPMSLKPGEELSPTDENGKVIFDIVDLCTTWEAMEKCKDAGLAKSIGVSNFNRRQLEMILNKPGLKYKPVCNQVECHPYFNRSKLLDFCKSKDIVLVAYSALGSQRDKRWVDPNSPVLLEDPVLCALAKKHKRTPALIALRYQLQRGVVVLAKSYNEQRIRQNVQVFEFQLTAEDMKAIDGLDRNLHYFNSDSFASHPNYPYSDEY
The assay is described as follows: Inhibition of recombinant human AKR1C3 expressed in Escherichia coli BL21 (DE) using [14C]androstenedione as substrate in presence of NADPH generating system. A digest of the protocol: (§1)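 E. coli expressing AKR1C3, unlysed, suspended in 100 mM phosphate pH 6.6 (~15 µg protein). Incubated with [14C]androstenedione (6×10^-4 µCi), Tween 80 0.1 mg/mL, 1 mM ATP, 1 mM MgCl2 and NADPH-generating system (1 mM NADP+, 3 mM glucose-6-phosphate, 3 U G6PDH) for 30 min at 30 °C with shaking. Conversion to testosterone quantified by radioactivity scanning of TLC.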

For assay [2], the target named is T2, Aldo-keto reductase family 1 member C3 (Homo sapiens) (UniProt P42330).
T2 sequence (whole entry): T1 sequence (P42330 whole entry)
The assay is described as follows: Inhibition of recombinant human AKR1C3 expressed in Escherichia coli BL21 […] at 50 uM using [14C]androstenedione as substrate in presence of NADPH generating system. A digest of the protocol: as §1

The target in assay [3] is T3, Prostaglandin G/H synthase 1 (Ovis aries, UniProt P05979).
T3 sequence (P05979 whole entry): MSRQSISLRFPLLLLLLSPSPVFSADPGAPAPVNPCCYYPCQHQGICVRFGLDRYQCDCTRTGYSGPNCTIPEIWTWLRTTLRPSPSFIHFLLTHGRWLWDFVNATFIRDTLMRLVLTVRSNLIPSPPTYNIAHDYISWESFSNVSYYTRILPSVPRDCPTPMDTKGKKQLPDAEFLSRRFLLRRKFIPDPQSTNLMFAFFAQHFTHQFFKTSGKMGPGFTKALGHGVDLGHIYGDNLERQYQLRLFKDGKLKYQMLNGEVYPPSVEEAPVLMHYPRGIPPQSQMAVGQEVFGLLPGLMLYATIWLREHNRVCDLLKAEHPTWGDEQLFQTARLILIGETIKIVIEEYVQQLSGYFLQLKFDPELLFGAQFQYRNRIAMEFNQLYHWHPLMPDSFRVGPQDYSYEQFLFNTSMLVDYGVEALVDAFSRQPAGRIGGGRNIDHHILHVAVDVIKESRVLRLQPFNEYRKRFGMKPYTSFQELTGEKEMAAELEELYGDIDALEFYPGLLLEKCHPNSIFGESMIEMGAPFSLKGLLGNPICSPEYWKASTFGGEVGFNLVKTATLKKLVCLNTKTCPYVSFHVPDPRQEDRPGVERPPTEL
The assay is described as follows: Inhibition of ovine COX1 assessed as reduction in PGF2alpha production by ELISA. A digest of the protocol:
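Commercial COX (ovine COX-1/human COX-2) inhibitor screening kit. PGH2 formed by COX is reduced by SnCl2 to PGF2α, which is quantified by ELISA absorbance. IC50 by linear regression. Mean ± SE of at least three experiments.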
For orientation: In an ELISA, binding on a coated surface is turned into a signal by an enzyme label.

Assay [4] addresses T1, Aldo-keto reductase family 1 member C3. The experiment in a line: Inhibition of AKR1C3 (unknown origin) using S-tetralol as substrate in presence of NADP+ by fluorimtery. Put shortly:
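Purified recombinant enzyme (GST-tagged, glutathione-sepharose purified, thrombin-cleaved) with S-tetralol in 100 mM phosphate pH 7, 200 µM NADP+, 10% ethanol. […] NADPH formation followed fluorimetrically (ex 340/em 460 nm) at 37 °C. IC50 from initial velocities versus solvent controls; means of two experiments in triplicate.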

Assay [5] addresses T4, Aldo-keto reductase family 1 member C2 (Homo sapiens, UniProt P52895).
T4 sequence (P52895 whole entry): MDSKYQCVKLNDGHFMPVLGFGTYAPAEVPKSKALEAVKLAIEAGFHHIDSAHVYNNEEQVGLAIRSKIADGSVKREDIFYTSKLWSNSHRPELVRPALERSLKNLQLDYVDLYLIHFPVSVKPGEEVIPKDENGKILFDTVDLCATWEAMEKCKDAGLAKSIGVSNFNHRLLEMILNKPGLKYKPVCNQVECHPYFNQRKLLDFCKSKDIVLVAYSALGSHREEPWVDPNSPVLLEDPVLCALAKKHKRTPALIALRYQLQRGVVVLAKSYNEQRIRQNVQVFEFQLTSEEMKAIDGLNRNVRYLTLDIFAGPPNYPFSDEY
The experiment in a line: Inhibition of AKR1C2 (unknown origin) using S-tetralol as substrate by fluorimtery. A digest of the protocol: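 Purified recombinant enzyme (GST-tagged, glutathione-sepharose purified, thrombin-cleaved) with S-tetralol in 100 mM phosphate pH 7, 200 µM NADP+, 10% ethanol. IC50 from initial velocities versus solvent controls; means of two experiments in triplicate.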

For assay [6], the species on record is Homo sapiens. The experiment in a line: Selectivity index, ratio of IC50 for AKR1C2 (unknown origin) to IC50 for AKR1C3 (unknown origin).
Assay [7] deals with T5, Prostaglandin G/H synthase 1 (Ovis aries) (UniProt P05979).
T5 sequence (whole entry): T3 sequence (P05979 whole entry)
The assay is described as follows: Inhibition of ovine COX1 assessed as reduction in PGF2alpha production at 100 uM by ELISA.

A short description of assay [8]: Selectivity index, ratio of IC50 for ovine COX1 to IC50 for AKR1C3 (unknown origin).
The species entered for assay [9] is Homo sapiens. The assay is described as follows: Selectivity index, ratio of IC50 for human COX2 to IC50 for AKR1C3 (unknown origin).
The test system of assay [10] is CWR22R. The experiment in a line: Inhibition of AKR1C3-mediated testosterone production in human 22Rv1 cells at 100 uM after 1 hr in presence of androstenedione by ELISA. As to conditions: 22Rv1, 1 h. Format: functional.
Assay [11] has as its system CWR22R. The experiment in a line: Antiproliferative activity against human 22Rv1 cells after 72 hrs by sulforhodamine B colorimetric proliferation assay. The format is functional, cell-based. As to conditions: 22Rv1, 72 h. Put shortly: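 22RV1 castration-resistant prostate cells were seeded at 10,000 cells/well in RPMI with 10% charcoal-stripped serum and allowed to adhere for 24 h at 37 °C, 5% CO2. Inhibitor dilutions in ethanol were added in triplicate for 72 h, with ethanol-matched controls (max 1% v/v). Growth was read by SRB and given as %T/C (treated/control OD). Means of two experiments, each in triplicate.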

Assay [12] concerns CWR22R. The experiment in a line: Inhibition of AKR1C3-mediated testosterone production in human 22Rv1 cells after 1 hr in presence of androstenedione by ELISA. Format: functional, cell-based. A digest of the protocol:
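22RV1 cells seeded at 30,000/well in RPMI with 10% charcoal-stripped serum, 24 h. Inhibitor added at four concentrations for 1 h, then 28 nM androstenedione, further 24 h. Supernatant testosterone measured by ELISA at 405 nm against a standard curve, corrected for androstenedione cross-reactivity. Means of two experiments in triplicate.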

Assay [13] deals with CWR22R. The experiment in a line: Antiproliferative activity against human 22Rv1 cells at 60 uM after 72 hrs by sulforhodamine B colorimetric proliferation assay. The format is functional, cell-based.
In assay [14] the test system is CWR22R. The experiment in a line: Synergistic antiproliferative activity against human 22Rv1 cells at 60 uM after 72 hrs in presence of 10 uM abiraterone by sulforhodamine B colorimetric proliferation assay. The format is functional. Put shortly: (§2)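 Co-treatment by SRB assay: 22RV1 cells in RPMI with 10% charcoal-stripped serum, given 60 µM inhibitor with or without 10 µM abiraterone or 20 µM enzalutamide for 72 h. Growth expressed as % T/C (mean OD treated/control ×100). Means of two experiments in triplicate.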

Assay [15] deals with CWR22R. The assay is described as follows: Synergistic antiproliferative activity against human 22Rv1 cells at 60 uM after 72 hrs in presence of 20 uM enzalutamide by sulforhodamine B colorimetric proliferation assay. Format: functional. A digest of the protocol: as §2
Assay [16] addresses Prostaglandin G/H synthase 2 (Homo sapiens) (UniProt P35354). The assay is described as follows: Inhibition of human COX2 assessed as reduction in PGF2alpha production at 100 uM by ELISA.
In assay [17] the test system is CWR22R. The experiment in a line: Antiproliferative activity against human 22Rv1 cells at 20 uM after 72 hrs by sulforhodamine B colorimetric proliferation assay. The format is functional, cell-based.
Assay [18] has as its system CWR22R. The assay is described as follows: Antiproliferative activity against human 22Rv1 cells at 10 uM after 72 hrs by sulforhodamine B colorimetric proliferation assay. The format is functional, cell-based.

Calls of active or inactive are those of the source. No cut-off for these calls is given here.

Prostaglandin G/H synthase 2 (Homo sapiens), sequence (P35354 whole entry, looked up): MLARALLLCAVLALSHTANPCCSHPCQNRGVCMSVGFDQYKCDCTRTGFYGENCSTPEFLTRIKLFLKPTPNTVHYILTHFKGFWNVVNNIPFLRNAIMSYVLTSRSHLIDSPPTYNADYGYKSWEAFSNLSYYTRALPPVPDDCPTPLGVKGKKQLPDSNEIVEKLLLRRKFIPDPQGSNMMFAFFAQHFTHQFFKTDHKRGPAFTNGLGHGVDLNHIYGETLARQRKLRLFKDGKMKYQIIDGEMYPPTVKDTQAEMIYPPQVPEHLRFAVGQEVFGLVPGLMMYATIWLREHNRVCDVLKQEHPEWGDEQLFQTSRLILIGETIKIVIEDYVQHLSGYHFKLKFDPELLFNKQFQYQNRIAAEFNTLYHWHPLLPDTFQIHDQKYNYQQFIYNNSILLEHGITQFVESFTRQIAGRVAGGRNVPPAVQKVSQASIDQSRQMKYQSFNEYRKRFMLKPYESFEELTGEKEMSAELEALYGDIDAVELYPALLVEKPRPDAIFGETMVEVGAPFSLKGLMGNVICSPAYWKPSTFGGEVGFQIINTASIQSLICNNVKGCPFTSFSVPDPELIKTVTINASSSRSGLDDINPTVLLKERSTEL

Regarding `O=C(Nc1cccc(C(F)(F)F)c1)c1nsnc1O`, the IC50 in assay [1] is at least 50 µM. The inhibition in assay [2] is 47.2%.

As to `COc1ccc(Cn2nnc(O)c2C(=O)Nc2cccc(C(F)(F)F)c2)cc1`, the IC50 in assay [1] is 3.56 µM; in assay [3] it was above 100 µM; in [4], 0.31 µM; in assay [5], 73.2 µM; in the assay on CWR22R [11] it was 81.4 µM. Moreover, the Ratio IC50 in the assay listed under Homo sapiens [6] was 236; in assay [8], above 322; in the assay listed under Homo sapiens [9], above 322. The figures for the inhibition (in assay [7]; in the assay with CWR22R [12]; in assay [16]) were 0%, “Dose-dependent effect” and 12%, respectively. The inhibition at 100 µM in the assay on CWR22R [10] came to 50%. Also, the result in the assay on CWR22R [13] was inactive. The Activity stood at 45% in the assay with CWR22R [14] and 50% in the assay with CWR22R [15].

Consider `O=C(Nc1cccc(C(F)(F)F)c1)c1nn(CC2CC2)nc1O`, for which, in [1], the IC50 was above 50 µM. The inhibition in assay [2] came to 5.35%.

In the case of `CNC(=O)c1ccc(N2C(=S)N(c3ccc(C#N)c(C(F)(F)F)c3)C(=O)C2(C)C)cc1F`, the result with CWR22R [17] was inactive.

As to `O=C(Nc1cccc(C(F)(F)F)c1)c1c(O)nnn1CC1CC1`, the IC50 is 13.2 µM in assay [1], above 100 µM in [3], 1.6 µM in assay [4] and 70.6 µM in assay [5]. In addition, the Ratio IC50 is 44 in the assay listed under Homo sapiens [6], above 63 in [8] and above 63 in the assay filed under Homo sapiens [9]. The values for the inhibition in assay [7] and in assay [16] were 17% and 9.6%, respectively.

`O=C(Nc1cccc(C(F)(F)F)c1)c1c(O)nnn1Cc1ccccc1`: the IC50 was 10.2 µM in assay [1]; above 100 µM in [3]; 0.48 µM in assay [4]; 62.9 µM in [5]; 67.1 µM with CWR22R [11]. In addition, the Ratio IC50 in the assay listed under Homo sapiens [6] was 131; in [8], above 208; in the assay listed under Homo sapiens [9], above 208. Moreover, the inhibition in assay [7] was 15%; in assay [16], 7.5%.

Turning to `O=C(O)c1ccccc1Nc1cccc(C(F)(F)F)c1` [FLUFENAMIC ACID], the IC50 in assay [1] worked out at 8.63 µM; in [3], 14 µM; in assay [4], 0.44 µM; in the assay on CWR22R [11] it was 115 µM.

With `Cn1nnc(O)c1C(=O)Nc1cccc(C(F)(F)F)c1`, in assay [1], the IC50 stood at 32.8 µM.

As to `O=C(Nc1cccc(C(F)(F)F)c1)c1nonc1O`, the IC50 in assay [1] is above 50 µM. In assay [2], the inhibition is 35.4%.

Regarding `Cn1nc(O)c(C(=O)Nc2cccc(C(F)(F)F)c2)n1`, in assay [1], the IC50 was above 50 µM. In assay [2], the inhibition turned out to be 18.5%.

Turning to `C[C@]12CC[C@H](O)CC1=CC[C@@H]1[C@@H]2CC[C@]2(C)C(c3cccnc3)=CC[C@@H]12`, in the assay with CWR22R [18], the result was inactive.
